# Source: ChEMBL document CHEMBL1687848, “In vitro effect of qnrA1, qnrB1, and qnrS1 genes on fluoroquinolone activity against isogenic Escherichia coli isolates with mutations in gyrA and parC” (2011)
# Tests used:
# Format in all cases: functional
# [1] = test system: Escherichia coli; assay: Antibacterial activity against Escherichia coli ATCC 25922 expressing qnrA gene and pBK-QnrA1 assessed as mutant prevention concentration
# [2] = test system: Escherichia coli; assay: Antibacterial activity against qnrB gene expressing Escherichia coli ATCC 25922 harboring GyrA S83L mutant and pBK-QnrB1 assessed as resistant colonies recovered one step below mutant prevention concentration
# How it was run: (§1)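 Resistant colonies recovered from Mueller-Hinton plates one concentration step below the MPC for each fluoroquinolone were retested for MIC. Mutants taken from plated concentrations closest to the MPC had the QRDRs of gyrA and parC analysed.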
# [3] = test system: Escherichia coli; assay: Antibacterial activity against qnrB gene expressing Escherichia coli ATCC 25922 harboring GyrA S83L mutant and pBK-QnrB1 assessed as earliest time required to resistant colonies visible one step below mutant prevention concentration
# [4] = test system: Escherichia coli; assay: Ratio of mutant prevention concentration to MIC for Escherichia coli ATCC 25922 expressing qnrS gene and pBK-QnrS1
# How it was run: (§2)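 MIC: broth microdilution per CLSI, in duplicate. The ratio is MPC over MIC. Strains are E. coli ATCC 25922 or its GyrA Ser83Leu gene-replacement mutant, with qnr genes on pBK-CMV introduced by electroporation.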
# [5] = test system: Escherichia coli; assay: Antibacterial activity against qnrB gene expressing Escherichia coli ATCC 25922 harboring ParC S80R mutant, ParC S80R mutant and pBK-QnrB1 by broth microdilution method
# [6] = test system: Escherichia coli; assay: Antibacterial activity against qnrA gene expressing Escherichia coli ATCC 25922 harboring ParC S80R mutant, ParC S80R mutant and pBK-QnrA1 by broth microdilution method
# [7] = test system: Escherichia coli; assay: Ratio of mutant prevention concentration to MIC for Escherichia coli ATCC 25922; how it was run: as §2
# [8] = test system: Escherichia coli; assay: Antibacterial activity against Escherichia coli ATCC 25922 expressing qnrS gene and pBK-QnrS1 assessed as mutant prevention concentration
# [9] = test system: Escherichia coli; assay: Antibacterial activity against Escherichia coli ATCC 25922 expressing qnrS gene and pBK-QnrS1 assessed as resistant colonies recovered one step below mutant prevention concentration; how it was run: as §1
# [10] = test system: Escherichia coli; assay: Antibacterial activity against qnrS gene expressing Escherichia coli ATCC 25922 harboring GyrA S83L mutant and pBK-QnrS1 assessed as earliest time required to resistant colonies visible one step below mutant prevention concentration
# [11] = test system: Escherichia coli; assay: Ratio of mutant prevention concentration to MIC for Escherichia coli ATCC 25922 expressing qnrB gene and pBK-QnrB1; how it was run: as §2
# [12] = test system: Escherichia coli; assay: Antibacterial activity against Escherichia coli ATCC 25922 assessed as mutant prevention concentration
smiles,measurement,setting,value
CCn1cc(C(=O)O)c(=O)c2cc(F)c(N3CCNCC3)cc21 [NORFLOXACIN],Activity,[1],8 µg/mL
same,MIC,[2],2 µg/mL
same,Time,[3],24 h
same,Ratio,[4],16
same,MBC,[5],4 µg/mL
same,MIC,[5],4 µg/mL
same,MBC,[6],64 µg/mL
same,MIC,[6],8 µg/mL
same,Ratio,[7],266.7
same,Activity,[8],8 µg/mL
same,MIC,[9],1 µg/mL
same,Time,[10],24 h
same,Ratio,[11],32
same,Activity,[12],4 µg/mL
